The values below come from ChEMBL document CHEMBL3632560, “1,4-Oxazine β-Secretase 1 (BACE1) Inhibitors: From Hit Generation to Orally Bioavailable Brain Penetrant Leads” (J Med Chem, 2015).

Data set [1] is described as follows: Drug metabolism in mouse liver microsomes at 1 uM after 15 min by HPLC-MS/MS analysis. The class given is ADME. Conditions: read-out: Drug metabolism.
Data set [2] in a line: Drug metabolism in human liver microsomes at 1 uM after 15 min by HPLC-MS/MS analysis. The class given is ADME. To be noted: read-out: Drug metabolism.
Data set [3] is described as follows: Ratio of drug level in brain to plasma of pathogen free CD1 Swiss mouse at 10 mg/kg, po. The class given is ADME, organism-based. In outline:
(§1)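 Fasted male CD1 Swiss SPF mice dosed 10 mg/kg p.o. (n=6) in 20% HPβCD at pH 3.9 or 20% SBEβCD at pH 3.5. Plasma and brain taken at 2, 4 and 7 h. One hemisphere used for drug bioanalysis; the other was homogenized for Aβ42 and Aβ total by sandwich immunoassay. Kp calculated from AUC0-last.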

Data set [4] in a line: Drug metabolism in dog liver microsomes at 1 uM after 15 min by HPLC-MS/MS analysis. The class given is ADME, Canis lupus familiaris. To be noted: read-out: Drug metabolism. In outline: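 Final solvent 0.01% DMSO and 0.5% acetonitrile. Reaction started with NADPH and quenched with acetonitrile at 15 min. Percent metabolized is parent loss measured by HPLC-MS/MS.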
The nature of data set [5]: Distribution coefficient, logD of the compound by chromatography. The class given is physicochemical. To be noted: octanol/water.
The nature of data set [6]: Dissociation constant, pKa of the compound by potentiometric titration assay. The class given is physicochemical.
Data set [7] in a line: Drug uptake in pathogen free CD1 Swiss mouse brain at 10 mg/kg, po after 4 hrs. The class given is ADME, organism-based. To be noted: read-out: Drug uptake. In outline: as §1
A further data set deals with MDR1 (human). In words: Apparent permeability across apical to basolateral side in pig LLC cells transfected with human MDR1 at 5 uM by HPLC-MS/MS analysis. The class given is ADME, cell-based, Sus scrofa. Conditions: LLC-PK1.
The nature of data set [8]: Tmax in Beagle dog at 2.5 mg/kg, po. The class given is ADME, organism-based, Canis lupus familiaris. Conditions: in vivo. In outline:
(§2)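 Fasted Beagle dogs, 2 male and 2 female per dose group, given doses from 0.08 to 10 mg/kg in 20% HPβCD at pH 3.5. Plasma drug levels followed over time to give Cmax, Tmax and T½. CSF Aβ42 measured by MesoScale electrochemiluminescence for up to 50 h after dosing.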

Data set [9] can be described thus: Elimination half-life in Beagle dog at 2.5 mg/kg, po. The class given is ADME, organism-based, Canis lupus familiaris. Conditions: in vivo, read-out: beta t1/2 (converted). In outline: as §2
The nature of data set [10]: Cmax in Beagle dog at 2.5 mg/kg, po. The class given is ADME, organism-based, Canis lupus familiaris. More on the design: dose 2.5 mg/kg, route oral. Conditions: in vivo. A digest of the protocol: as §2

Turning to `COc1cnc(C(=O)Nc2ccc(F)c([C@@]3(C)N=C(N)CO[C@@H]3F)c2)cn1`, the figures for the metabolised at 0.25 h, 1 µM in data set [1], in [2] and in [4] were 3%, 31% and 70%, respectively. In addition, in data set [3], the concentration ratio (Kp) came to 0.65. In [5], the chromatographic logD is 2.04. In data set [6], the pKa was determined as 7.8. Besides, the concentration at 4 h in [7] came to 195 ng/g.

Take `COc1cnc(C(=O)Nc2ccc(F)c([C@@]3(C)N=C(N)CO[C@H]3F)c2)cn1`: in data set [6], the pKa turned out to be 7.6.

Take `COc1cnc(C(=O)Nc2ccc(F)c([C@@]3(C)N=C(N)CO[C@]3(F)C(F)(F)F)c2)cn1`: the pKa in data set [6] stood at 6.9.

In the case of `C[C@]1(c2cc(NC(=O)c3ccc(Cl)cn3)ccc2F)N=C(N)CO[C@@H]1F`, the metabolised at 0.25 h, 1 µM in [1] was 17%; in data set [2] it was 0%; in [4], 7%. Besides, the Papp A→B at 5 µM with MDR1 (human) worked out at 8.5 ×10⁻⁶ cm/s. This molecule returned a pKa in [6] of 7.9.

In [6], `COc1cnc(C(=O)Nc2ccnc([C@@]3(C)N=C(N)CO[C@@H]3F)c2)cn1` (racemic) showed a pKa of 2.6.

`C[C@]1(c2cc(NC(=O)c3ccc(C#N)cn3)ccc2F)N=C(N)CO[C@@H]1F`: the results for the metabolised at 0.25 h, 1 µM in data set [1], in data set [2] and in data set [4] were 2%, 0% and 0%, respectively. Also, in data set [3], the Kp stood at 0.33. Further, the Tmax in data set [8] was 2.5 h. For the same molecule, the half-life in data set [9] is 25 h. Moreover, the peak concentration (Cmax) in data set [10] amounted to 571 ng/mL. The molecule further displayed a pKa in data set [6] of 7.9. Besides, the concentration at 4 h in [7] was found to be 98 ng/g.

In the case of `CC1(c2ccccc2)COCC(N)=N1` (stereo not drawn), in data set [6], the pKa stood at 9.8.

As to `COc1cnc(C(=O)Nc2ccc(F)c([C@]3(C)COCC(N)=N3)c2)cn1`, the metabolised at 0.25 h, 1 µM was 6% in data set [1] and 1% in data set [2]. Also, in the data set with MDR1 (human), the apical-to-basolateral permeability (Papp A→B) at 5 µM amounted to 3.7 ×10⁻⁶ cm/s. In data set [6], this molecule registered a pKa of 9.

On to `COc1cnc(C(=O)Nc2ccc(F)c([C@@]3(C)N=C(N)CO[C@@]3(F)C(F)(F)F)c2)cn1`, for which the chromatographic logD in data set [5] was 3.43. The molecule further returned a pKa in [6] of 6.8.

As for `C[C@]1(c2cc(N)ccc2F)N=C(N)CO[C@H]1C(F)(F)F`, in data set [6], the pKa came out at 8.

Molecule `C[C@]1(c2cc(N)ccc2F)N=C(N)CO[C@@H]1F` came in with a pKa in data set [6] of 8.1.

For `C[C@@]1(c2cccc(NC(=O)c3ccc(Cl)cn3)c2)COCC(N)=N1`, the metabolised at 0.25 h, 1 µM in data set [1] is 6%; in data set [2] it was 0%. In [6], this molecule showed a pKa of 9.6.

`COc1cnc(C(=O)Nc2cc([C@@]3(C)N=C(N)CO[C@@H]3F)ccn2)cn1` (racemic): the pKa in data set [6] was 2.8.

Regarding `Cc1cc(Cl)cnc1C(=O)Nc1ccc(F)c([C@@]2(C)N=C(N)CO[C@@H]2F)c1`, the metabolised at 0.25 h, 1 µM in data set [1] was 98%; in [2], 16%; in data set [4], 21%. Besides, the apparent permeability from apical to basolateral (Papp A→B) at 5 µM in the data set on MDR1 (human) came out at 9.3 ×10⁻⁶ cm/s. Besides, the pKa in data set [6] was found to be 7.4.

Turning to `COc1cnc(C(=O)Nc2ccc(F)c([C@@]3(C4CC4)N=C(N)CO[C@@H]3F)c2)cn1`, the pKa in [6] came to 7.8.
